How the values were obtained:
[1] = Volume of distribution at steady state in iv dosed mouse; assay type: ADME, organism-based; conditions: in vivo, read-out: Vdss
Homo sapiens = organism: Homo sapiens; experiment: Inhibition of neuronal type nAChR (unknown origin) at 10 uM by radioligand binding assay relative to control
[2] = Intrinsic clearance in rat liver microsomes; assay type: ADME, microsome; conditions: read-out: CLH
[3] = Permeability in RRCK cells; assay type: ADME, cell-based, Canis lupus familiaris, MDCKII-LE; conditions: dog, MDCK; read-out: permeability
[4] = target: Vasopressin V1a receptor (Homo sapiens) (UniProt P37288); experiment: Agonist activity at human V1A receptor expressed in CHOK1 cells assessed as increase in calcium flux at 10 uM by fluorimetric method relative to control; assay type: functional, cell-based
[5] = target: T1, Alpha-1A adrenergic receptor (Homo sapiens) (UniProt P35348); experiment: Antagonist activity at recombinant human alpha1a receptor expressed in CHOK1 cells assessed as inhibition of epinephrine-induced calcium flux at 10 uM by fluorescence assay relative to control; assay type: functional, cell-based
T1 sequence (whole entry): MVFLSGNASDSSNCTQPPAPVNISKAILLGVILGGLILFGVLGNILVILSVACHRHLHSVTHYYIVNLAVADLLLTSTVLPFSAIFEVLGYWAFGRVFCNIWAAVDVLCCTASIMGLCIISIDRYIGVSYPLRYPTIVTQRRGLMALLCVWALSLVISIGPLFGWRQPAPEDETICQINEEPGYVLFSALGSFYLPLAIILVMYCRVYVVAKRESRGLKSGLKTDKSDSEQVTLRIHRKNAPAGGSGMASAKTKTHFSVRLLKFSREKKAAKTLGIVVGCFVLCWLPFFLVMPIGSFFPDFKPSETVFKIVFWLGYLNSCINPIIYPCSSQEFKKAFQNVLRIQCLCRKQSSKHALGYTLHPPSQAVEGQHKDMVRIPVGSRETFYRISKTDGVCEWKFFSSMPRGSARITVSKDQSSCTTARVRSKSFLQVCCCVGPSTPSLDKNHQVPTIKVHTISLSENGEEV

Cytochrome P450 2C9 = Cytochrome P450 2C9 (Homo sapiens, UniProt P11712); experiment: Inhibition of CYP2C9 (unknown origin); assay type: ADME
Sequence of Cytochrome P450 2C9 (P11712 whole entry, the tested form may be a part): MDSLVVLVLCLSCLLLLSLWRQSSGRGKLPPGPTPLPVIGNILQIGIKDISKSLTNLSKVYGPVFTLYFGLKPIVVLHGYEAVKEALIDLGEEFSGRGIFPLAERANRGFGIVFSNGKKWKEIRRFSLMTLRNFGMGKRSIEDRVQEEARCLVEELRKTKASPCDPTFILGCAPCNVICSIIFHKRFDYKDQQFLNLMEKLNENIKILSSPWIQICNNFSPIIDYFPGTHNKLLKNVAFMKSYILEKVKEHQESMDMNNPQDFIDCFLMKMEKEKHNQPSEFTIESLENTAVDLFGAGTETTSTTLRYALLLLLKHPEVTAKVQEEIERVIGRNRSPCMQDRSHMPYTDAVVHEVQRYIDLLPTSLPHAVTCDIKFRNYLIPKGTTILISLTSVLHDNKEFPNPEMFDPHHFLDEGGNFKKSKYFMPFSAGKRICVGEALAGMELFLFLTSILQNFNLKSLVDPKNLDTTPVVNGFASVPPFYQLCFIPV

[6] = Clearance in dog blood at 0.3 mg/kg, iv via infusion for 0.5 hrs; assay type: ADME, organism-based, Canis lupus familiaris; conditions: whole blood
Summary of the method: (§1)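 Blood clearance was calculated from the measured plasma clearance and the measured blood:plasma ratio.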

Adenosine receptor A1 = Adenosine receptor A1 (Homo sapiens, UniProt P30542); experiment: Agonist activity at recombinant human adenosine A1 receptor expressed in mouse BA/F3 cells assessed as increase in calcium flux by spectrophotometric method; assay type: functional, cell-based
Sequence of Adenosine receptor A1 (P30542 whole entry): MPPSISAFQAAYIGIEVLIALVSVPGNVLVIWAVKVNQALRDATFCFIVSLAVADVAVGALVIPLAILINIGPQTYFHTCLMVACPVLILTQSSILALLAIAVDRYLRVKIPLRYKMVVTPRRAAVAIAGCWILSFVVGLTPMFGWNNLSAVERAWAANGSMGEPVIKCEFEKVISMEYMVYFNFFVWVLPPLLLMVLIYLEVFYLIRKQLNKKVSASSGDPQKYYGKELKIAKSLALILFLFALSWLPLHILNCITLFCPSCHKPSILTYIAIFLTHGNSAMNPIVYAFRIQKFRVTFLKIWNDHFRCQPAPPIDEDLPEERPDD

[7] = target: 5-hydroxytryptamine receptor 1B (Homo sapiens, UniProt P28222); experiment: Agonist activity at human 5-HT1B receptor expressed in HeLa cells assessed as increase in cAMP accumulation measured after 20 mins by HTRF method; assay type: functional, cell-based
Sequence of 5-hydroxytryptamine receptor 1B (P28222 whole entry): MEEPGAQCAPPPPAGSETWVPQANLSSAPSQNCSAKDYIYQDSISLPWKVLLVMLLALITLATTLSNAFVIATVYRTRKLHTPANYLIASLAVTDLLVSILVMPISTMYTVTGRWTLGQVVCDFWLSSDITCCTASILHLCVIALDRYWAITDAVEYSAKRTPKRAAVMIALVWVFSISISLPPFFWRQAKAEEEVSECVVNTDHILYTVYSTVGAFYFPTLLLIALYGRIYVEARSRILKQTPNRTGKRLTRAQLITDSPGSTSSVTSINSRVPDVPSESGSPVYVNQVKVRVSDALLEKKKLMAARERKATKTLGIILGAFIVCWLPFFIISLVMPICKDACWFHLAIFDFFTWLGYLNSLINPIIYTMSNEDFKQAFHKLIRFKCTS

[8] = Inhibition of dog Nav1.7 expressed in HEK cells by automated patchXpress electrophysiology method; assay type: cell-based; conditions: HEK293
[9] = target: Cholecystokinin receptor type A (Homo sapiens) (UniProt P32238); experiment: Agonist activity at recombinant human CCK1 receptor expressed in CHOK1 cells assessed as increase in cAMP accumulation at 10 uM after 30 mins by HTRF assay relative to control
Sequence of Cholecystokinin receptor type A (Homo sapiens) (P32238 whole entry, looked up): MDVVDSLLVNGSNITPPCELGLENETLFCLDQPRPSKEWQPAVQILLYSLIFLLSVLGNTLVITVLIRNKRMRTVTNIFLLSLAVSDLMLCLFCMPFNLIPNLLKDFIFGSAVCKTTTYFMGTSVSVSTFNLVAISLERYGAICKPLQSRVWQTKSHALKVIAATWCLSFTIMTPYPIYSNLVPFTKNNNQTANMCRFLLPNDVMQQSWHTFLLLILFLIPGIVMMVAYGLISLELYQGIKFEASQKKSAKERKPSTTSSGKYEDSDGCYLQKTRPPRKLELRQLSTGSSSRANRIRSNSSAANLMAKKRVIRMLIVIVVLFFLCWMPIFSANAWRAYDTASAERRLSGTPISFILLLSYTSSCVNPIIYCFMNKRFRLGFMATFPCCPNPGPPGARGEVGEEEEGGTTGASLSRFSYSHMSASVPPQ

[10] = target: Sodium channel protein type 4 subunit alpha (Homo sapiens, UniProt P35499); experiment: Inhibition of human Nav1.4 expressed in HEK cells by patch clamp electrophysiology method; assay type: cell-based
[11] = target: 5-hydroxytryptamine receptor 1A (Homo sapiens) (UniProt P08908); experiment: Agonist activity at human 5-HT1A receptor expressed in mouse BA/F3 cells assessed as increase in calcium flux at 10 uM by fluorimetric method relative to control; assay type: functional, cell-based
Sequence of 5-hydroxytryptamine receptor 1A (Homo sapiens) (P08908 whole entry): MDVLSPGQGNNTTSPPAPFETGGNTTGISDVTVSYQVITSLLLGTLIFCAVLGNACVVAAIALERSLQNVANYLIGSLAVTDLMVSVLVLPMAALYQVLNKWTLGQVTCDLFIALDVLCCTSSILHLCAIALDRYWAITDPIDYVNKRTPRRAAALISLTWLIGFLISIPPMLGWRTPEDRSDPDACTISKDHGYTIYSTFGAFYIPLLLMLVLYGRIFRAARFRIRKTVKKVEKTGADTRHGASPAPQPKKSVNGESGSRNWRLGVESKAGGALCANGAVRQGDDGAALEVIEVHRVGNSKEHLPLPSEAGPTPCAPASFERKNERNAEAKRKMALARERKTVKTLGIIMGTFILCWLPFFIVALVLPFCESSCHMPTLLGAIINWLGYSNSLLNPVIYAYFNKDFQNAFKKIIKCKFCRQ

[12] = target: Sodium channel protein type 3 subunit alpha (Homo sapiens, UniProt Q9NY46); experiment: Inhibition of human Nav1.3 expressed in HEK cells by patch clamp electrophysiology method; assay type: cell-based
Sequence of Sodium channel protein type 3 subunit alpha (Q9NY46 whole entry): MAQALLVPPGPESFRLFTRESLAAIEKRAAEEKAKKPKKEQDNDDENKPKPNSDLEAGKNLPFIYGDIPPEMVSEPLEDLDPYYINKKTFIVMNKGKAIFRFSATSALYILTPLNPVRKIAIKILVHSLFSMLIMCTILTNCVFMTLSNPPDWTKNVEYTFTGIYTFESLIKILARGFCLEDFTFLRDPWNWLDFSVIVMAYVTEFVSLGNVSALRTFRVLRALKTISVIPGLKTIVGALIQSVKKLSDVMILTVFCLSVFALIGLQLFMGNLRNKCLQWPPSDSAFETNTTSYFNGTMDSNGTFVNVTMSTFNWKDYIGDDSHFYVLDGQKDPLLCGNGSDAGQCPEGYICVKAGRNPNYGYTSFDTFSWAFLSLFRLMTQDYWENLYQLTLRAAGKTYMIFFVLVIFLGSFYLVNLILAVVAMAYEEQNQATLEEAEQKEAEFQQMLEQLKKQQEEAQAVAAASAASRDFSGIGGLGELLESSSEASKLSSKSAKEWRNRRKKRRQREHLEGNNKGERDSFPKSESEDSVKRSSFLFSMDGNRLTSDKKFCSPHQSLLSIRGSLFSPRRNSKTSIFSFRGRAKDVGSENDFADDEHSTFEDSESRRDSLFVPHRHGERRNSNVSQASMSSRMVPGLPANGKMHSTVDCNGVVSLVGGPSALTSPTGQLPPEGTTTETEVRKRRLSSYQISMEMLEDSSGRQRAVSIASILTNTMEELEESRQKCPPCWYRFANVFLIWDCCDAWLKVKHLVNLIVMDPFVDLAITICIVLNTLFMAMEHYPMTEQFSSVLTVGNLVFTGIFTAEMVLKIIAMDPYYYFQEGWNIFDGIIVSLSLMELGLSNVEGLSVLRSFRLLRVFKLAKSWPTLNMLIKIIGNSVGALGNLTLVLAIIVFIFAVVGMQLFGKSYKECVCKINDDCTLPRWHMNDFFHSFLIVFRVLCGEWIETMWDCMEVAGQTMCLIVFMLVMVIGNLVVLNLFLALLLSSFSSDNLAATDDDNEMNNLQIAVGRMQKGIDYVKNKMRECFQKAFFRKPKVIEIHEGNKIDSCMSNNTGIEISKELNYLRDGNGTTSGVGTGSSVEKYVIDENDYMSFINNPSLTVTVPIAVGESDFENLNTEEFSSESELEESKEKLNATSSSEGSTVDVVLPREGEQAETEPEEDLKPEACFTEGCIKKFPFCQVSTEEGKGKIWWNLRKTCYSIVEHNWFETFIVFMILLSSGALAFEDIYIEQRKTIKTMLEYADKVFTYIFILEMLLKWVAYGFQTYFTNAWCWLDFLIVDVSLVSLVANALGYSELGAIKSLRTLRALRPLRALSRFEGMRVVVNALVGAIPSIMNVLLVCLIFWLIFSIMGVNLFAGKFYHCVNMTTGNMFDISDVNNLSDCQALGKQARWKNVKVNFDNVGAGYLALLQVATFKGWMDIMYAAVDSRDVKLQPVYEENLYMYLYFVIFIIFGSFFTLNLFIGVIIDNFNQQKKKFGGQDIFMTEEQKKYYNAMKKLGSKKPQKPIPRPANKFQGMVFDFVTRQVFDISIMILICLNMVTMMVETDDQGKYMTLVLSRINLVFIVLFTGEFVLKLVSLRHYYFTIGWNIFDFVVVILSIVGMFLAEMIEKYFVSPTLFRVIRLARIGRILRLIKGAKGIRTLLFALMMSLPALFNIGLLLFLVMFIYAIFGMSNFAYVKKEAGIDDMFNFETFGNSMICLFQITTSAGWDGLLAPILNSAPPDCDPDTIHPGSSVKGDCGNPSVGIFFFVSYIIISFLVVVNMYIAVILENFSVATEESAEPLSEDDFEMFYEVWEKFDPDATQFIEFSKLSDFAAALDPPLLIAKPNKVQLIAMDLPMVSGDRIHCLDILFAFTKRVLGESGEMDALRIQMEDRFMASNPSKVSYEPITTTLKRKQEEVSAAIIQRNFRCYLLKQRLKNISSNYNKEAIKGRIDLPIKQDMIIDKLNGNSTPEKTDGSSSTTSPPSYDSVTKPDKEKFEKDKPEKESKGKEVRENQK

Cytochrome P450 3A4 = Cytochrome P450 3A4 (Homo sapiens, UniProt P08684); experiment: Inhibition of CYP3A4 (unknown origin); assay type: ADME
Sequence of Cytochrome P450 3A4 (P08684 whole entry, the tested form may be a part): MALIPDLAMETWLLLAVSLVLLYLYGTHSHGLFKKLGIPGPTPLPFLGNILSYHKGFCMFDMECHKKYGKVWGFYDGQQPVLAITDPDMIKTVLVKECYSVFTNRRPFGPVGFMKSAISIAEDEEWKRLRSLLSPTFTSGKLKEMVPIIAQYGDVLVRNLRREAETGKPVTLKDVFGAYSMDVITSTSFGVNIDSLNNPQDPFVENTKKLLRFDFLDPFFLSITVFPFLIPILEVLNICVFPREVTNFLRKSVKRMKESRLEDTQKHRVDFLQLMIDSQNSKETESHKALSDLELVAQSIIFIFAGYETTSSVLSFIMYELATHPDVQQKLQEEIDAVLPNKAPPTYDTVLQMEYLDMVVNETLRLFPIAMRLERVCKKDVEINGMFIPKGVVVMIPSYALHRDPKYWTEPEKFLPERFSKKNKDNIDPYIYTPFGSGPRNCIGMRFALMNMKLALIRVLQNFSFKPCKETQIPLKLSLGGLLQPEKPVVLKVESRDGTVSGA

[13] = Primary phase half-life in dog at 0.3 mg/kg, iv via infusion for 0.5 hrs; assay type: ADME, organism-based, Canis lupus familiaris; conditions: in vivo, read-out: alphat1/2 (converted)
Summary of the method: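 Dog IV pharmacokinetics, with half-life reported as two values: α (initial phase) and β (terminal phase) of the disposition profile.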

Cytochrome P450 1A2 = Cytochrome P450 1A2 (Homo sapiens, UniProt P05177); experiment: Inhibition of CYP1A2 (unknown origin); assay type: ADME
[14] = target: Endothelin-1 receptor (Homo sapiens) (UniProt P25101); experiment: Agonist activity at human ETA receptor expressed in SK-N-MC cells assessed as increase in calcium flux at 10 uM by fluorimetric method relative to control; assay type: functional, cell-based
Sequence of Endothelin-1 receptor (Homo sapiens) (P25101 whole entry): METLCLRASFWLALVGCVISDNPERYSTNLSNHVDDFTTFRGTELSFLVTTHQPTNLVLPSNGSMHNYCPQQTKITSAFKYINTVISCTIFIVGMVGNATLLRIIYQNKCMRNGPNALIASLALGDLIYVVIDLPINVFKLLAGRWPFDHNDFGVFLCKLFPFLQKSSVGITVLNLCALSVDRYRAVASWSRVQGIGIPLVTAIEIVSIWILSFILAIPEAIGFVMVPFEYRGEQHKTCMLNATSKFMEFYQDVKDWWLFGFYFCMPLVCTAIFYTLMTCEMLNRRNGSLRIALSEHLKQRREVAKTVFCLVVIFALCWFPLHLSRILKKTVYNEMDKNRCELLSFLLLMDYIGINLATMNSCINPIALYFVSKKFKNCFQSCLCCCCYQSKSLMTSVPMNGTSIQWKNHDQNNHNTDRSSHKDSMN

[15] = Cytotoxicity against human THLE cells; assay type: cell-based
[16] = target: Type-1 angiotensin II receptor (Homo sapiens) (UniProt P30556); experiment: Agonist activity at recombinant human AT1 receptor expressed in HEK293 cells assessed as increase in calcium flux at 10 uM by spectrophotometric method relative to control; assay type: functional, cell-based
[17] = target: T2, Muscarinic acetylcholine receptor M1 (Homo sapiens) (UniProt P11229); experiment: Displacement of [3H]pirenzepine from recombinant human M1 receptor at 10 uM after 60 mins by scintillation counting method
T2 sequence (whole entry): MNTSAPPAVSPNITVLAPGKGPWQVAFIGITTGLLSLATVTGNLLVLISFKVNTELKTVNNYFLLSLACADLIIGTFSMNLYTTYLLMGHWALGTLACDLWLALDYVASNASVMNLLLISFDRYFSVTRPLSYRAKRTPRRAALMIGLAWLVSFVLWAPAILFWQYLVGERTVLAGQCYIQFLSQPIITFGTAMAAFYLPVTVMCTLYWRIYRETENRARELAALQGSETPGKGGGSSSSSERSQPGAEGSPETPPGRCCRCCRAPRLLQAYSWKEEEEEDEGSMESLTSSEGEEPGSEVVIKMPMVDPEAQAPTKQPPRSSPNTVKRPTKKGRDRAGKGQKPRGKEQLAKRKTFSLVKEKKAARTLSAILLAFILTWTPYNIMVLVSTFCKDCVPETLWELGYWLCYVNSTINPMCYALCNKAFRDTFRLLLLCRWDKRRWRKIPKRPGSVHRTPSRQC

[18] = Clearance in rat blood at 0.3 mg/kg, iv via infusion for 1 hr; assay type: ADME, organism-based; conditions: whole blood; summary of the method: as §1
[19] = target: Histamine H1 receptor (Homo sapiens) (UniProt P35367); experiment: Agonist activity at human H1 receptor expressed in HEK293 cells assessed as increase in calcium flux at 10 uM by fluorimetric method relative to control; assay type: functional, cell-based
[20] = target: GABA-A receptor; alpha-1/beta-2/gamma-2 (Homo sapiens) (UniProt P14867+P47870+P18507); experiment: Displacement of [3H]muscimol from recombinant human GABAalpha1beta2gamma2 at 10 uM measured after 120 mins by scintillation counting method; assay type: protein-complex assay
Rattus norvegicus = organism: Rattus norvegicus; experiment: Displacement of [3H]diltiazem from L-type calcium channel diltiazem binding site in rat brain at 10 uM after 120 mins by scintillation counting method
[21] = Biliary clearance in rat at 0.3 mg/kg, iv via infusion for 1 hr; assay type: ADME, organism-based, Bile; conditions: in vivo
Cytochrome P450 2C19 = Cytochrome P450 2C19 (Homo sapiens, UniProt P33261); experiment: Inhibition of CYP2C19 (unknown origin); assay type: ADME

Structure (SMILES): N#Cc1cc(S(=O)(=O)Nc2ncns2)ccc1Oc1ccc(-c2cccc(C(F)(F)F)c2)cc1-c1ccnc(CNCCC2CCNCC2)c1
- Vd [1]: 0.54 L/kg
- inhibition (Homo sapiens): 34%
- microsomal CLint [2]: < 14.1 µL/min/mg
- Papp [3]: 0.62 ×10⁻⁶ cm/s
- Activity [4]: -4%
- inhibition [5]: 23%
- IC50 (Cytochrome P450 2C9): 3750 nM
- clearance [6]: 39.8 mL/min/kg
- EC50 (Adenosine receptor A1): 1430 nM
- EC50 [7]: > 10000 nM
- IC50 [8]: < 0.03 nM
- Activity [9]: 4%
- IC50 [10]: 1450 nM
- Activity [11]: -34%
- IC50 [12]: 6440 to 11500 nM
- IC50 (Cytochrome P450 3A4): 1150 nM
- half-life [13]: 3.42 min
- IC50 (Cytochrome P450 1A2): > 30000 nM
- Activity [14]: 8%
- IC50 [15]: 108000 nM
- Activity [16]: -3%
- inhibition [17]: 48%
- clearance [18]: 178 mL/min/kg
- Activity [19]: 4%
- inhibition [20]: 0%
- inhibition (Rattus norvegicus): 40%
- CL [21]: 44 mL/min/kg
- IC50 (Cytochrome P450 2C19): 1320 nM
